Screens deposited in PubChem BioAssay by several laboratories.
CHT block: inhibits the human high affinity choline transporter; actives 0.86% (n = 310,000); Q9GZV3; B-score at 10 µM; AID 488975; CHT-expressing cells, membrane potential dye, choline response; stronger effect = lower value;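 active = B-score over 3 SD under the library average, and starting fluorescence ratio not unusually high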;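 also: choline stimulus applied at its EC90 after an EC20 pre-addition; B-score computed on integrated fluorescence ratio after choline addition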
Target sequence (Q9GZV3 whole entry, looked up): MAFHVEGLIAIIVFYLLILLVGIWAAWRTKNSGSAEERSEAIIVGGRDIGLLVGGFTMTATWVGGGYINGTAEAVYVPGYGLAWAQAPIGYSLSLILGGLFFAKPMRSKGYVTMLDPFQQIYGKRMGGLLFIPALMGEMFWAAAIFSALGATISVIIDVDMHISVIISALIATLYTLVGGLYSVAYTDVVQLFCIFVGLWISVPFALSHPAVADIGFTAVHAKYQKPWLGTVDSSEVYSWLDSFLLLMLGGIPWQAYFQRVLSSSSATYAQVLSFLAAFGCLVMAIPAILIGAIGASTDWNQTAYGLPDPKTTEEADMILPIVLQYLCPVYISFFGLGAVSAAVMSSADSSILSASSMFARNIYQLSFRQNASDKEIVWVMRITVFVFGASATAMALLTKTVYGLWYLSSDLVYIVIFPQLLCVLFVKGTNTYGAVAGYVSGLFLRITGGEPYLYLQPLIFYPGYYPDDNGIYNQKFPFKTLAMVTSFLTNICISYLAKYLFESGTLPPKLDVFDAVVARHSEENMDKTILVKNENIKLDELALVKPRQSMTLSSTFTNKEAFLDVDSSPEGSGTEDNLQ
ANO1 block: mouse TMEM16A channel inhibition, primary screen. Q8BHY3. HEK293 TMEM16A/YFP iodide influx fluorescence, ionomycin. normalized B-score (activity score, 25-100; higher = stronger inhibition) at 10 µM. actives 1.2% (n = 310,000). AID 588511;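 active = ratio plate-corrected score three or more library SD toward inhibition, starting fluorescence score within five deviations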;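 also: score derived from kinetic fluorescence span divided by baseline fluorescence per well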
IMP-1 inh: blocks Pseudomonas aeruginosa IMP-1 metallo-beta-lactamase | purified IMP-1, nitrocefin hydrolysis, epi-absorbance fluorescence | inhibition, % at 5.6 µM | actives 0.45% (n = 290,000);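 active = inhibition above the mean plus 3 SD of all compounds in the same screening run, cut at about 4.5% in these data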
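Material – recombinant IMP-1 enzyme, purified · Amount – IMP-1 0.2 nM before substrate addition · Medium – HEPES buffer pH 7.1 with ZnSO4 and Brij 35 · Timing – 25 °C, 15 min preincubation, 25 min reaction · Measured by – plate fluorescence quenching by hydrolysis product, ex 480/em 530 nm · Read-out – percent enzyme inhibition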
CHT PAM: human CHT allosteric activation | Q9GZV3 | CHT-expressing cells, membrane potential dye, choline EC20; stronger effect = higher value; LV-AA mutant CHT in HEK293 cells | B-score at 10 µM | actives 0.49% (n = 310,000) | AID 488977;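 active = initial fluorescence not abnormally high and integrated response B-score, plate-corrected, over 3 SD above library mean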
VIM-2 inh: blocks Pseudomonas aeruginosa VIM-2 metallo-beta-lactamase | purified VIM-2, nitrocefin hydrolysis, epi-absorbance fluorescence | inhibition, % at 5.6 µM | actives 0.89% (n = 290,000);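 active = inhibition above the mean of all tested compounds plus 3 SD, cutoff set per screening run, cut at about 7.5% in these data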;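 also: red hydrolysis product quenches plate fluorescence so inhibitors raise well fluorescence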
ANO1 activ: activators or potentiators of mouse TMEM16A chloride channel; AID 623877; HEK293 TMEM16A/YFP-H148Q/I152L, iodide quench fluorescence; stronger effect = lower value; Q8BHY3; B-score at 10 µM; actives 0.3% (n = 340,000);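 active = fluorescence-ratio B-score plate-corrected deviation score at least 3 library SD below zero, with starting fluorescence score within 5 deviations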;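 also: channel opened by trigger with iodide after compound preincubation; score built on the fluorescence ratio of max minus min over baseline; more negative score means more quench and so TMEM16A activation or potentiation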
TMEM16A reconf: TMEM16A (mouse) chloride channel inhibition, re-confirmation; shares compounds with ANO1 block; HEK293 TMEM16A/YFP-H148Q, iodide quench fluorescence; ionomycin added to raise cell calcium; inhibition, % at 10 µM; actives 39% (n = 2,300); AID 652189;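 active = mean duplicate percent inhibition, scaled so buffer wells are 0 and the reference blocker 100, over three buffer SD above buffer mean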
HEK293 Ca mobil: alters calcium mobilization in TMEM16A HEK293 cells, counter-screen; calcium response (% of ionomycin), % at 10 µM; TMEM16A/YFP HEK293, Fluo4 calcium mobilization; actives 2% (n = 2,300); shares compounds with ANO1 block;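 active = duplicate-averaged calcium signal over 20% of the ionomycin maximum, relative to buffer baseline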;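 also: each well's signal is peak minus trough fluorescence divided by its pre-addition baseline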
YFP-HEK293 quench: counter-screen for TMEM16A inhibitors: effect in parental YFP-HEK293 cells; shares compounds with ANO1 block; iodide YFP quench, ionomycin; YFP ratio F(max-min)/F0 at 10 µM; 2,300 tested, under 10 active; AID 652233;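 active = yellow fluorescent protein signal ratio exceeding the buffer control mean by over 5 SD of those controls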;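 also: ratio is mean of duplicate wells from kinetic YFP trace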
ClC-1 rat inh: rat ClC-1 inhibition, TMEM16A specificity screen | shares compounds with ANO1 block | CHO ClC-1-YFP, iodide influx fluorescence quench; iodide control reads 0, buffer control 100 | ratio percent, % at 10 µM | 2,300 tested, under 10 active | AID 652236;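 active = duplicate-mean ratio percent above the mean of iodide-only control wells, which defines zero, plus 5 of their SD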;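 also: higher percent means stronger block of ClC-1 iodide influx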
Large screens that a line does not name were inactive (follow-up assays come after a bar, where shown). In the library only some 3.4% were active in any assay of this set; here they are far more common.

O=S(=O)(c1cccc2nonc12)N1CCCCCC1	none | TMEM16A reconf inactive | HEK293 Ca mobil inactive | YFP-HEK293 quench inactive | ClC-1 rat inh inactive
CC12CCC(=O)N1C(C(=O)NCc1ccc(Cl)cc1Cl)CS2 (configuration not stated)	none (no result: IMP-1 inh, VIM-2 inh)
CC(=O)c1ccc(NC(=S)N2CCN(S(=O)(=O)c3ccc(F)cc3)CC2)cc1	none
CN(C)CCN=Cc1c(O)n(-c2ccc(S(=O)(=O)N3CCOCC3)cc2)c(=O)c2ccccc12	none (no result: CHT block, ANO1 block, IMP-1 inh, CHT PAM, VIM-2 inh)
CCc1nn2c(NCCCO)cc(C)nc2c1-c1ccc(F)cc1	none
COc1ccccc1C1CCN(c2ccc(CO)cc2[N+](=O)[O-])CC1	ANO1 block 25 | TMEM16A reconf inactive | HEK293 Ca mobil inactive | YFP-HEK293 quench inactive | ClC-1 rat inh inactive
O=S(Cc1ccccc1)Cc1ccccc1	none (no result: CHT block, ANO1 block, IMP-1 inh, CHT PAM, VIM-2 inh)
CC1=C(c2ccc(C)cc2)S(=O)(=O)N(CC(=O)O)C1=O	ANO1 block 25 | TMEM16A reconf inactive | HEK293 Ca mobil inactive | YFP-HEK293 quench inactive | ClC-1 rat inh inactive
Cc1[nH]nc(-c2ccc(O)cc2O)c1Oc1ccccc1	ANO1 block 100 | TMEM16A reconf 24% | HEK293 Ca mobil inactive | YFP-HEK293 quench inactive | ClC-1 rat inh inactive
CN(Cc1ccc(OC(F)F)cc1)C(=O)c1cccc(S(=O)(=O)N2CCN(Cc3ccccc3)CC2)c1	none (no result: CHT block, ANO1 block, IMP-1 inh, CHT PAM, VIM-2 inh)
CCOc1cc(CNCCO)cc(Br)c1OCc1ccccc1Cl	ANO1 block 25 | TMEM16A reconf inactive | HEK293 Ca mobil inactive | YFP-HEK293 quench inactive | ClC-1 rat inh inactive
COc1ccc2cc3cc(C(=O)Nc4ccc5c(c4)OCO5)oc3nc2c1	ANO1 block 100 | TMEM16A reconf inactive | HEK293 Ca mobil inactive | YFP-HEK293 quench inactive | ClC-1 rat inh inactive
Cc1cccc(/N=C/c2sc3ccccc3c2O)n1	none | TMEM16A reconf inactive | HEK293 Ca mobil inactive | YFP-HEK293 quench inactive | ClC-1 rat inh inactive
O=c1cc(C(F)(F)F)[nH]c2ccc(OC(F)(F)F)cc12	ANO1 block 100 | TMEM16A reconf 43% | HEK293 Ca mobil inactive | YFP-HEK293 quench inactive | ClC-1 rat inh inactive
O=C(COc1ccc2ccccc2c1)Nc1ccncc1	ANO1 block 25 | TMEM16A reconf inactive | HEK293 Ca mobil inactive | YFP-HEK293 quench inactive | ClC-1 rat inh inactive
CCOC(=O)Cn1nc(-c2ccc(Cl)cc2)cc1N	ANO1 block 100 | TMEM16A reconf inactive | HEK293 Ca mobil inactive | YFP-HEK293 quench inactive | ClC-1 rat inh inactive
Cc1ccc(-c2n[nH]c(=S)n2C)cc1	none (no result: CHT block, ANO1 block, CHT PAM)
CC(=O)c1cccc(NC(=O)C(C)OC(=O)Cc2c[nH]c3ccccc23)c1 (configuration not stated)	none (no result: IMP-1 inh, VIM-2 inh)
N#Cc1c(Nc2ccccc2)[n+]([O-])c2ccc(Cl)cc2[n+]1[O-]	none (no result: CHT block, ANO1 block, IMP-1 inh, CHT PAM, VIM-2 inh)
COCCN(CC(=O)Oc1ccccc1P(=O)(OC)OC)Cc1ccccc1	none
COc1ccc(N=c2oc3c(OC)cccc3cc2C(=O)NCc2ccco2)cc1OC	none | TMEM16A reconf inactive | HEK293 Ca mobil inactive | YFP-HEK293 quench inactive | ClC-1 rat inh inactive
O=C(c1cccc(COc2ccc(Cl)cc2Cl)c1)N1CCN(c2ccccn2)CC1	ANO1 block 100 | TMEM16A reconf inactive | HEK293 Ca mobil inactive | YFP-HEK293 quench inactive | ClC-1 rat inh inactive
CCOc1ccc(-c2nnc(SCC(=O)N3CCNC3=O)o2)cc1	none (no result: CHT block, ANO1 block, IMP-1 inh, CHT PAM, VIM-2 inh)
CCCS(=O)(=O)N1CCCC(C(=O)NCCc2cccc(C)c2)C1 (configuration not stated)	none
